The structures appear in SMILES notation.

Experimental findings from paper PMC9860304 (Proceedings of the National Academy of Sciences of the …, 2022) are described below.

This test deals with RAN translation of r(G4C2)^exp. The test can be described thus: RAN translation assay in HEK293T cells co-transfected with. The test is classed as cell-based. As to conditions: read-out: IC50 for inhibition of RAN translation, approximate values. The gist of the method:
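HEK293T cells in DMEM/10% FBS at ~80% confluency were co-transfected with (G4C2)66-no ATG-GFP and an mCherry control plasmid, reseeded, and dosed 2 h later. After 24 h with compound, cells were lysed in 100 mM potassium phosphate pH 7.8 with 0.2% Triton X-100. GFP (ex 485/20, em 528/20) and mCherry (ex 530/25, em 590/35) were read, and the untransfected-cell-background-corrected GFP/mCherry ratio was used.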

As for `Cc1c2ccnc(C(=O)NCCN(C)C)c2cc2c3cc(O)ccc3n(C)c12` [Compound 2], the IC50 was about 300 nM.

Usually IC50 stands for the concentration at which inhibition is half-maximal.
